Experimental findings from publication PMC11564562 (Scientific Reports, 2024) are described below.

The term IC50 denotes the concentration needed to halve the response being measured.

Test [1] deals with MCF-7 breast cancer cells. Put plainly: MTT cytotoxicity assay, MCF-7. The conditions noted are these: Homo sapiens, MCF7, 72 h, read-out: IC50 cytotoxicity against MCF-7 cells. The format is cell-based. Put shortly:
(§1)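 MTT assay: cells cultured at 37 °C in 5% CO2 with 10% FBS and penicillin/streptomycin, HeLa in DMEM and MCF-7 in RPMI 1640. Seeded at 5,000 cells/well and left to adhere 24 h, then exposed 72 h to 0.1, 1, 10 and 100 µM test compound, diluted from 10 mM DMSO stocks in medium. MTT (5 mg/mL) added for 3 h, formazan dissolved in DMSO, absorbance read. Blank-corrected % survival taken relative to untreated cells; IC50 calculated; mean ± SD, n = 3; doxorubicin as positive control.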
In general terms: Tetrazolium dyes change colour on reduction, which living cells bring about.

For test [2], the system named is Hsp90 protein level in MCF-7 cells. The experiment in a line: Hsp90 protein level assay. The format is cell-based, human. The conditions noted are these: 10 µM, control (untreated) cells 5.54 ng/mL. Put shortly:
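Sandwich ELISA kit quantifying intracellular Hsp90 in MCF-7 cells against untreated cells. Standards and samples incubated 2 h at 37 °C, then biotinylated antibody 1 h at 37 °C, three washes, HRP-avidin 1 h at 37 °C, washes, TMB 15–30 min at 37 °C. Stop solution added and absorbance read at 450 nm. Experiment run in triplicate (n = 3); significance set at p < 0.05.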

Test [3] concerns HeLa cells. Put plainly: MTT cytotoxicity assay, HeLa. The test is classed as cell-based. The note with it: Homo sapiens, 72 h, read-out: IC50 cytotoxicity against HeLa cells. The method, boiled down: as §1

Some results are limits rather than exact numbers.

Turning to `C=CCNC1=C2C[C@@H](C)C[C@H](OC)[C@H](O)[C@@H](C)/C=C(\C)[C@H](OC(N)=O)[C@@H](OC)/C=C\C=C(/C)C(=O)NC(=CC1=O)C2=O` [17-AAG, Tanespimycin, reference compound], in test [1], the half-inhibitory concentration (IC50) worked out at 0.1 µM.

Consider `COc1ccc(-c2noc(N)c2C#N)c(OC)c1` [compound 1, 5-amino-(2,4-dimethoxyphenyl) isoxazole-4-carbonitrile], for which the “Hsp90 protein level after treatment” value in test [2] came out at 4.85 ng/mL. For the same compound, the IC50 in test [3] stood at 7.91 µM; in test [1], 0.31 µM.

With `COc1ccc(-c2noc(NC(=O)c3ccccc3)c2C#N)c(OC)c1` [compound 2, N-(4-cyano-3(2,4-dimethoxyphenyl)isoxazol-5-yl) benzamide], the IC50 in test [3] is greater than 100 µM; in test [1], no less than 100 µM.

In the case of `COc1ccc(-c2noc(NC(=O)c3ccc(Cl)cc3)c2C#N)c(OC)c1` [compound 3, N-(4-cyano-3-(2,4-dimethoxyphenyl)isoxazol-5-yl)-4-chlorobenzamide], the IC50 was 3.61 µM in test [3] and 68.3 µM in test [1].

Regarding `COc1ccc(-c2noc(NC(=O)c3ccc(C(F)(F)F)cc3)c2C#N)c(OC)c1` [compound 4, N-(4-cyano-3-(2,4-dimethoxyphenyl)isoxazol-5-yl)-4-(trifluoromethyl)benzamide], the “Hsp90 protein level after treatment” value in test [2] is 2.81 ng/mL. Besides, the IC50 in test [3] was found to be 19.4 µM; in test [1] it was 50.6 µM.

For the compound `COc1ccc(-c2noc(NC(=O)c3ccc(F)cc3)c2C#N)c(OC)c1` [compound 8, N-(4-cyano-3(2,4-dimethoxyphenyl)isoxazol-5-yl)-4-fluorobenzamide], the half-maximal inhibitory concentration (IC50) in test [3] was 31.9 µM; in test [1], 54.1 µM.
